According to article PMC8988011 (The Journal of Biological Chemistry, 2022):

How the values were obtained:
LATS1 = target: T1, LATS1 (Homo sapiens, UniProt O95835); test: Kinase assay; type: biochemical
T1 sequence (O95835 589-1130 limits assumed): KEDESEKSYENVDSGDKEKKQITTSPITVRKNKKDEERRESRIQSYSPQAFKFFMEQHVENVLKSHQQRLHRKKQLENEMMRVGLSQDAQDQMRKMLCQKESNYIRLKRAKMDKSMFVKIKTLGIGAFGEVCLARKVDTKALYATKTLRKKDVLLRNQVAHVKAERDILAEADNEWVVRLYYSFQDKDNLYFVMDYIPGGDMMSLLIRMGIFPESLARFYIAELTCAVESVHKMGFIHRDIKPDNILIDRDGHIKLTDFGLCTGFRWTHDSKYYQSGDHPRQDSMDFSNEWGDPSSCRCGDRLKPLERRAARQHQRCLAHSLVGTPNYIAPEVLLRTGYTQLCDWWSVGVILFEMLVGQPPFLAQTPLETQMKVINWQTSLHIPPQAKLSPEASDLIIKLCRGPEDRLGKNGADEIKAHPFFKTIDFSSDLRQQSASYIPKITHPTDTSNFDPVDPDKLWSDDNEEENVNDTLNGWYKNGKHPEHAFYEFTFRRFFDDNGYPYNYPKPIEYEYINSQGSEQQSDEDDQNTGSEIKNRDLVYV
Summary of the method: (§1)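 LATS1 and LATS2 activity was measured with a fluorescence kinase/ADP kit following the maker's protocol in 384-well format. IC50 came from dose-response inhibition curves at 400 μM ATP. Mode of inhibition was assessed from Lineweaver-Burk plots of reaction velocity at ATP 100 to 400 μM. Three independent experiments, means ± SD.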

LATS2 = target: T2, LATS2 (Homo sapiens, UniProt Q9NRM7); test: Kinase assay; type: biochemical
T2 sequence (Q9NRM7 553-1088 limits assumed): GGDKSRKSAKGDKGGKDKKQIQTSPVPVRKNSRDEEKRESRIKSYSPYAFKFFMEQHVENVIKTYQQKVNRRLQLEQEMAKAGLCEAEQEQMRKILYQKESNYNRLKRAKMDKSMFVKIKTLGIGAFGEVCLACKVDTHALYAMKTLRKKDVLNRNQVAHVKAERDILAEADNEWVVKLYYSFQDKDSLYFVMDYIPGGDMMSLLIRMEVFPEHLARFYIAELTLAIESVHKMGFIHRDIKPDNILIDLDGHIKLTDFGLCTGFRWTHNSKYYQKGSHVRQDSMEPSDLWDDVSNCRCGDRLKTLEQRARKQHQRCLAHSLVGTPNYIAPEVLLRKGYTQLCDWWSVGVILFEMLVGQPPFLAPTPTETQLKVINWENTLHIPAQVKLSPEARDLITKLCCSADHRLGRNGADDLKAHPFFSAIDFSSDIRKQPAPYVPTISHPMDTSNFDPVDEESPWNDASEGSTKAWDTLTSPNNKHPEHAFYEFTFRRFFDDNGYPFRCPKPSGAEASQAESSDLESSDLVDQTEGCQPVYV
Summary of the method: as §1

SKOV3 cells [1] = test: Growth in U-bottom low-attachment plates; type: cell-based, Human; details: with GA-017, 4 days, Fig. 3J
[2] = system: LATS1-deleted or LATS2-deleted SKOV3 cells; test: Growth of LATS knockout cells in U-bottom low-attachment plates, ATP assay; type: cell-based, Human; details: 10 μM, 4 days
MSK1 = MSK1 (Homo sapiens, UniProt O75582); test: Kinase panel assay; type: biochemical
SKOV3 cells [3] = test: Growth in gellan gum–containing medium; type: cell-based, Human; details: 10 μM, maximally effective concentration
Summary of the method: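 SKOV3 cells were suspended in medium with 0.015% (w/v) gellan gum and seeded at 2000 cells/well in 96-well flat-bottom low-attachment plates, 37 °C, 5% CO2. A test compound concentration series or DMSO vehicle was applied for 4 days. Cell number was read by ATP assay and expressed as % of DMSO control.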

A431 cells = test: Hanging drop cell culture, ATP assay; type: cell-based, Human; details: 10 μM, 2 days
Summary of the method: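 A431 cells at 50,000 cells/ml received 10 μM test compound or DMSO. They were then hung as 10 μl drops (15 per lid) over a PBS-filled dish and cultured 2 days at 37 °C. Pooled drops were assayed for cell number by ATP assay, as % of DMSO control. 11 independent experiments, means ± SD, Student's t test.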

PKACα = PKACα (Homo sapiens, UniProt P17612); test: Kinase panel assay; type: biochemical
MDCK cells = test: Cyst culture in Matrigel; type: cell-based, canine; details: 10 μM, 6 days
Summary of the method: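 MDCK cells at 1.1 × 10^4 cells/ml in medium with 0.2% Matrigel GFR were plated onto a pre-set Matrigel GFR layer (15 min, 37 °C). Medium holding 10-fold concentrated test compound or DMSO was added, and plates were incubated for 6 days at 37 °C. Cysts (>30 μm diameter) were counted and sized by automated imaging. Three independent experiments, means ± SD, Student's t test.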

SGK3 = target: T3, SGK3 (Homo sapiens, UniProt Q96BR1); test: Kinase panel assay; type: biochemical
T3 sequence (Q96BR1 1-496): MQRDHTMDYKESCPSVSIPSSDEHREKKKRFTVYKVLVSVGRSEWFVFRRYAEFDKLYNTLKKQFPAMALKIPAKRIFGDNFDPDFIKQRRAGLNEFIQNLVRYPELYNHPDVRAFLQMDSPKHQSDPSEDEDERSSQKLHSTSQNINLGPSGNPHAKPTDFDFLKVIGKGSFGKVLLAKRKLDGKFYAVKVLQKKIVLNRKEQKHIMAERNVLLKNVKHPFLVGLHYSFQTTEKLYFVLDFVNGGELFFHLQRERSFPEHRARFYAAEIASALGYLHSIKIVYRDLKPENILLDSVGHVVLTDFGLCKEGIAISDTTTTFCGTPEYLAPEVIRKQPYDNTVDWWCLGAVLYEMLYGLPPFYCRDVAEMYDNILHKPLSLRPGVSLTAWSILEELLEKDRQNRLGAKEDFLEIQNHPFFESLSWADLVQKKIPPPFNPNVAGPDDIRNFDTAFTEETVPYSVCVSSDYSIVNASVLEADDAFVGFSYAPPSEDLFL

SKOV3 cells [4] = test: Growth in 2D monolayer culture, ATP assay; type: cell-based, Human; details: 10 μM; Fig. 1D
Summary of the method: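 SKOV3 monolayers were grown in medium without gellan gum on cell-attachable 96-well flat-bottom plates at 700 cells/well, 37 °C, 5% CO2, humidified. Cultures received 10 μM test compound or DMSO vehicle. Cell number was followed over time by ATP assay, and each day's value was normalized to day 0.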

p70S6K = p70S6K (Homo sapiens, UniProt P23443); test: Kinase panel assay; type: biochemical
[5] = system: mouse intestinal organoids; test: Organoid culture in Matrigel; type: cell-based; details: 10 μM, up to 9 days, vs vehicle
SGK2 = target: T4, SGK2 (Homo sapiens, UniProt Q9HBY8); test: Kinase panel assay; type: biochemical
T4 sequence (Q9HBY8 1-367): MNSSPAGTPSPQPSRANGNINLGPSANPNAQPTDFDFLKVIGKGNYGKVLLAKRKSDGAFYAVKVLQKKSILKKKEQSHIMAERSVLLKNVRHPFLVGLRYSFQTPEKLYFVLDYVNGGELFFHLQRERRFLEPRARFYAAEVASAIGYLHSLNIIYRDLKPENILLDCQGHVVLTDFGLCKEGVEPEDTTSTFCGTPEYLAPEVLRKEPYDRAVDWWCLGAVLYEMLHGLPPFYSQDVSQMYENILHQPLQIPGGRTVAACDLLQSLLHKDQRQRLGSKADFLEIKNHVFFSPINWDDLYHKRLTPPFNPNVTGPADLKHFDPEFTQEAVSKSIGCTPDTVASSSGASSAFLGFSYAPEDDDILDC

PKACβ = PKACβ (Homo sapiens, UniProt P22694); test: Kinase panel assay; type: biochemical

Sequence of p70S6K (P23443 whole entry): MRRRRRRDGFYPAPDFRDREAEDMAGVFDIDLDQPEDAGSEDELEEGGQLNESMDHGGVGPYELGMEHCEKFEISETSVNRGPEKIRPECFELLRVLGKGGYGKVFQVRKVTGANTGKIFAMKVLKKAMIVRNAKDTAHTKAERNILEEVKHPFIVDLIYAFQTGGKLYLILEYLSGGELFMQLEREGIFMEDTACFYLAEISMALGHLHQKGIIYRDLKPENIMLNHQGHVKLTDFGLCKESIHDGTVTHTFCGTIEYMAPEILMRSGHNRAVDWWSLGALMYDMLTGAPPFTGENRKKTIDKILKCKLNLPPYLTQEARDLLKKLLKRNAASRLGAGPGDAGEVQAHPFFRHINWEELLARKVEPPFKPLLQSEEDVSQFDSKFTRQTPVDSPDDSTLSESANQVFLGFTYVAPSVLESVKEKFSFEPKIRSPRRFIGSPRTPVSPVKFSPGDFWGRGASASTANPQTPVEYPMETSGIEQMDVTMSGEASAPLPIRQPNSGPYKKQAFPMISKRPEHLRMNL
Sequence of MSK1 (O75582 whole entry): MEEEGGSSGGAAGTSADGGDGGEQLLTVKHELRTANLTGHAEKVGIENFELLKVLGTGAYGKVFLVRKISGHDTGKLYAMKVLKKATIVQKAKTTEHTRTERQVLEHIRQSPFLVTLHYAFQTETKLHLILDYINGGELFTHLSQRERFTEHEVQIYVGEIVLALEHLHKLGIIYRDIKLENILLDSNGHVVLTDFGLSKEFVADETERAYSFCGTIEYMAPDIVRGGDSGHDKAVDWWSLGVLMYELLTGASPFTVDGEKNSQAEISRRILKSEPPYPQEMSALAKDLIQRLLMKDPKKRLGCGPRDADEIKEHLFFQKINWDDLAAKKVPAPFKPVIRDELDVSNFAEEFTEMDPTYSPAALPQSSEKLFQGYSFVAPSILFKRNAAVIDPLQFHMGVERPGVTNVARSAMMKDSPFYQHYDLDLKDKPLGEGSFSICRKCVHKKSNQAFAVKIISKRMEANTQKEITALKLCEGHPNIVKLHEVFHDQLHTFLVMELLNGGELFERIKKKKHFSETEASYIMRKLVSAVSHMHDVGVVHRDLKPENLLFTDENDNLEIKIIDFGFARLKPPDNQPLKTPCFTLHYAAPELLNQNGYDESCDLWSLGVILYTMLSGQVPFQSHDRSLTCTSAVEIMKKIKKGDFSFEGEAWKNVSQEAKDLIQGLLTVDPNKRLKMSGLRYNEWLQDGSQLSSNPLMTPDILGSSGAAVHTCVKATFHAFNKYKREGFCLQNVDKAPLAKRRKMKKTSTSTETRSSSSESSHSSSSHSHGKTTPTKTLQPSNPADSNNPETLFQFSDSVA

CC/C(=N\NC(=O)C(C)Nc1ccccc1)c1ccc(O)c(C)c1O (stereo not shown) [GA-002, (E)-N'-(1-(2,4-dihydroxy-3-methylphenyl)propylidene)-2-(phenylamino)propanehydrazide]
inhibition of LATS1 (LATS1; compared with GA-017, Fig. S7): comparable inhibition | inhibition of LATS2 (LATS2; compared with GA-017, Fig. S7): comparable inhibition

Verteporfin
effect on the growth-promoting effect of GA-017 (SKOV3 cells [1]): abolished the growth-promoting effect of GA-017

CC/C(=N\NC(=O)NCc1cccc(O)c1)c1ccc(O)c(C)c1O [GA-017, (E)-2-(1-(2,4-dihydroxy-3-methylphenyl)propylidene)-N-(3-hydroxybenzyl)hydrazine-1-carboxamide]
growth-promoting effect on LATS1- or LATS2-deleted cells [2]: did not exhibit a growth-promoting effect | IC50 (LATS1): 4.1 ± 0.79 nM | Ki (LATS1): 0.58 ± 0.11 nM | IC50 (MSK1): < 40 nM | increase in the number of SKOV3 cells (SKOV3 cells [3]): over 2 fold | growth of spheroids formed in hanging drops (A431 cells): promoted the growth of spheroids | IC50 (PKACα): < 40 nM | number of cysts versus vehicle control (DMSO) (MDCK cells): 1.5 fold | IC50 (LATS2): 3.92 ± 0.42 nM | Ki (LATS2): 0.25 ± 0.03 nM | IC50 (SGK3): < 40 nM | cell growth under 2D conditions (SKOV3 cells [4]): did not affect cell growth | IC50 (p70S6K): < 40 nM | ex vivo formation of intestinal organoids [5]: significantly enhanced the ex vivo formation of intestinal organoids | IC50 (SGK2): < 40 nM | IC50 (PKACβ): < 40 nM
